Assay results published in ChEMBL document CHEMBL1140401, “Synthesis and pharmacological evaluation of Tic-hydantoin derivatives as selective sigma1 ligands. Part 2” (Bioorg Med Chem Lett, 2005).

Experiments:
Sigma 2 receptor = assay: Inhibitory activity against opioid sigma 2 receptor in rat cerebral cortex using [3H]DTG (+300 nM (+)pentazocine) as radio ligand at pH 7.5 for 120 min at 22 degree C; assay type: tissue-based
MRC5 = assay: Cytotoxicity against a human diploid embryonic lung cell line (MRC-5 cells) using the colorimetric MTT assay; assay type: functional
Summary of the method: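 MRC-5 human embryonic lung cells were exposed to the compounds, and viability was read by colorimetric MTT assay. The read-out is the CC50.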

[1] = biological target: Sigma non-opioid intracellular receptor 1 (Cavia porcellus) (UniProt Q60492); assay: Selectivity index against opioid receptor sigma 1 versus cytotoxicity to that of inhibitory concentration
Chain of Sigma non-opioid intracellular receptor 1 (Cavia porcellus) (Q60492 whole entry, looked up): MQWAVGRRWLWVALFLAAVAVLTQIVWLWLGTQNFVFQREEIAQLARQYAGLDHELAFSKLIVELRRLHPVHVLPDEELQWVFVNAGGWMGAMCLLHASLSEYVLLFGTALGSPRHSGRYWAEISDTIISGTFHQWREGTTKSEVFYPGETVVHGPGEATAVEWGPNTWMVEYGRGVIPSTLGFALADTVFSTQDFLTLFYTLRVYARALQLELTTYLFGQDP

Structure (SMILES)	IC50 (Sigma 2 receptor)	CC50 (MRC5)	IS [1]
O=C1[C@@H]2Cc3ccccc3CN2C(=O)N1CCCNCc1ccccc1	> 1000 nM		
O=C1[C@@H]2Cc3ccccc3CN2C(=O)N1CCCNCCCCc1ccccc1		31000 nM	2950
CN(CCCCCc1ccccc1)CCN1C(=O)[C@@H]2Cc3ccccc3CN2C1=O	> 1000 nM		
CN(CCCc1ccccc1)CCN1C(=O)[C@@H]2Cc3ccccc3CN2C1=O		136000 nM	10000
CN(CCCN1C(=O)[C@@H]2Cc3ccccc3CN2C1=O)CCc1ccccc1	21 nM		
CN(CCN1C(=O)[C@@H]2Cc3ccccc3CN2C1=O)Cc1ccccc1	972 nM	107000 nM	23800
CN(CCCCN1C(=O)[C@@H]2Cc3ccccc3CN2C1=O)Cc1ccccc1	> 100 nM		
CN(CCCCc1ccccc1)CCN1C(=O)[C@@H]2Cc3ccccc3CN2C1=O	358 nM		
CN(CCCCN1C(=O)[C@@H]2Cc3ccccc3CN2C1=O)CCc1ccccc1		106000 nM	10700
CN(CCCCCN1C(=O)[C@@H]2Cc3ccccc3CN2C1=O)Cc1ccccc1	81 nM	101000 nM	20200
O=C1[C@@H]2Cc3ccccc3CN2C(=O)N1CCN1CCCCC1	> 1000 nM		
CN(CCCN1C(=O)[C@@H]2Cc3ccccc3CN2C1=O)Cc1ccccc1	502 nM	196000 nM	
